# Compound activity (PubChem)
# Compounds with a hit are over-represented: about 2.5% of the library has one in this group of screens.
# TCR-CD3 inh: human TCR-CD3 binding inhibition; actives 0.37% (n = 360,000); TAMRA-labeled TCR probe fluorescence, biochemical; inhibition, % at 9.4 µM;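 also: recombinant mutant TCR 2C K166C tagged with TAMRA read by polarization; 0% = receptor in buffer alone and 100% = receptor with positive control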
# HTRA1 inh: HTRA1 (human) protease inhibition | Q92743 | recombinant HTRA1, FP-rhodamine activity-based probe, fluorescence polarization | inhibition, % at 5.96 µM | actives 0.5% (n = 340,000); in the data active = inhibition above about 36%;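 also: 0% = enzyme with DMSO and 100% = wells lacking enzyme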
# SIAE primary: blocks human sialic acid acetylesterase; Q9HAT2; SIAE FP-Rh probe binding, fluorescence polarization; inhibition, % at 9.66 µM; actives 0.69% (n = 370,000); AID 1053197;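 active = inhibition above a cutoff: mean of compounds within the control limits plus 3 SD of those, cut at about 17% in these data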;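 also: 0% = plate median of compound wells and 100% = probe without SIAE protein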
# ABHD4 inh: inhibits mouse alpha/beta hydrolase domain 4; AID 720543; Q8VD66; actives 0.54% (n = 370,000); purified mABHD4, FP-Rh probe fluorescence polarization; inhibition, % at 8.92 µM;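 active = inhibition exceeding the mean over every tested compound plus 3 SD, cut at about 30% in these data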;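 also: 0% = plate median of compound wells and 100% = S159A mutant with DMSO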
# Target sequence (Q8VD66 whole entry, looked up, the tested form may be a part): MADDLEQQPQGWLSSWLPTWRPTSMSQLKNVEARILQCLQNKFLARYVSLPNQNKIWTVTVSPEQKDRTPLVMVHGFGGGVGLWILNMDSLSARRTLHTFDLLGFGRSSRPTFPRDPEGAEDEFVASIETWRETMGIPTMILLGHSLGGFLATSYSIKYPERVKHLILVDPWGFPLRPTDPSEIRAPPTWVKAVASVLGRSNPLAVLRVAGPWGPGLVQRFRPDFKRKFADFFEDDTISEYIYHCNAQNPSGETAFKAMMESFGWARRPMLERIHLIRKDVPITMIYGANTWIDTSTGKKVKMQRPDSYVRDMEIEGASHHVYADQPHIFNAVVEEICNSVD
#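 Test system: mouse ABHD4 enzyme, wild type. Reagent: FP-Rh fluorescent activity-based probe, added after compound pre-incubation. Timing: pre-incubation 45 min, probe exposure 60 min, at 25 °C. Technique: FP readout, ex 525 nm / em 598 nm. Benchmarks: high control S159A mutant with DMSO, low control median of compound wells.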
# rCAG RNA binder: molecules binding r(CAG) RNA repeats; r(CAG) RNA repeat, TO-PRO-1 dye displacement fluorescence; inhibition, % at 3 µM; actives 1.3% (n = 370,000);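 active = inhibition above the plate cutoff, the mean of all test compounds on that plate plus 3 SD, cut at about 35% in these data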;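 also: 0% = DMSO alone and 100% = 100 µM mitoxantrone as full dye displacement; higher means more dye released from RNA so lower well fluorescence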
# HTRA1 conf: confirmation of human HTRA1 inhibitors | shares compounds with HTRA1 inh | recombinant HTRA1, FP-rhodamine activity-based probe, fluorescence polarization | inhibition, % at 5.96 µM | actives 66% (n = 1,600) | AID 540248;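 active = mean inhibition over three repeats above a set limit taken from the earlier primary screen, cut at about 37% in these data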;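 also: 0% = HTRA1 with DMSO and 100% = wells lacking HTRA1; inhibitors block probe binding so polarization drops and inhibition rises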
# BSA TAMRA ctr: BSA probe counter-screen for TCR-CD3 inhibitors. shares compounds with TCR-CD3 inh. TAMRA-labeled BSA probe fluorescence counterscreen. inhibition, % at 9.4 µM. actives 10% (n = 1,200); in the data active = inhibition above about 23%;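 also: 0% = buffer low control and 100% = reference high control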
# TCR-CD3 conf: confirmation of human TCR-CD3 interaction inhibitors; actives 48% (n = 1,200); inhibition, % at 9.4 µM; TAMRA-labeled TCR probe fluorescence binding assay; shares compounds with TCR-CD3 inh
# rCAG bind conf: r(CAG) RNA repeat binding, confirmation | actives 70% (n = 4,300) | inhibition, % at 3 µM | shares compounds with rCAG RNA binder | TO-PRO-1 dye displacement fluorescence | AID 652065;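 active = inhibition above a per-plate cutoff, the mean inhibition of sample wells plus 3 SD, cut at about 35% in these data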;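 also: loss of TO-PRO-1 fluorescence as compound displaces dye from 1x1 AA loop RNA; 0% = DMSO only wells and 100% = 100 µM mitoxantrone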
# DNA CAG counter: DNA CAG dye complex inhibition counter-screen; shares compounds with rCAG RNA binder; d(CAG) DNA oligo TO-PRO-1 dye displacement, fluorescence; inhibition, % at 3 µM; actives 94% (n = 4,300); AID 652068;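 active = inhibition above its plate's cutoff, the mean test-well inhibition plus 3 SD, cut at about 4.8% in these data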;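 also: 0% = DNA dye mix with DMSO and 100% = 100 µM mitoxantrone; hits displace the dye from DNA and so lower well fluorescence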
# mABHD4 conf: confirmation of mouse ABHD4 inhibitors; shares compounds with ABHD4 inh; purified mABHD4, FP-Rh probe fluorescence polarization; inhibition, % at 8.92 µM; actives 55% (n = 1,800); AID 720658;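 active = mean inhibition across replicates above the hit cutoff set in the primary screen, cut at about 30% in these data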;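 also: 0% = wild-type ABHD4 with DMSO and 100% = catalytically dead S159A mutant with DMSO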
# SIAE confirm: human SIAE inhibition, confirmation. SIAE FP-Rh activity-based probe, fluorescence polarization. inhibition, % at 9.66 µM. actives 13% (n = 2,300). shares compounds with SIAE primary;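 active = mean inhibition of the replicates above the hit cutoff set in the primary screen, cut at about 17% in these data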;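 also: 0% = SIAE with DMSO and probe and 100% = probe without SIAE; inhibitors lower polarization as more probe stays unbound to SIAE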
# * marks the source's active call; other numbers are inactive results; nt = not tested or not shown; + = active, no number. Rule as the data show it, unless noted: active = inhibition above about 19%; inactive = the rest.
SMILES,TCR-CD3 inh,HTRA1 inh,SIAE primary,ABHD4 inh,rCAG RNA binder,HTRA1 conf,mABHD4 conf,SIAE confirm,others
Cc1cc2c(N)cccc2nn1,+,101*,142*,168*,-9,5,116*,65*,
COc1cc(-c2cc(=O)c3c(O)c(OC)c(OC)c(O)c3o2)ccc1O,12,34,1,24,13,nt,nt,nt,
COc1cccc2c1C(=O)c1c(O)c3c(c(O)c1C2=O)CC(O)(C(C)=O)CC3OC1CC(N(C)C)C(O)C(C)O1 (stereo unspecified),156*,68*,64*,72*,0,68*,61*,54*,BSA TAMRA ctr=176*;TCR-CD3 conf=145*
COc1cccc2c1C(=O)c1c(O)c3c(c(O)c1C2=O)C[C@@](O)(C(=O)CO)C[C@@H]3OC1CC(N)C(O)C(C)O1 (stereo partly specified),125*,73*,54*,75*,10,65*,55*,55*,BSA TAMRA ctr=156*;TCR-CD3 conf=126*
Cc1occc1C(=O)NC(C)CCc1ccccc1 (stereo unspecified),7,-4,4,-1,3,nt,nt,nt,
CCc1cccc(C)c1NC(=O)CCCn1c(=O)c2cccn2c2cccnc21,3,9,0,6,0,nt,nt,nt,
Cc1ccc(NC(=O)C(C)N2C(=O)c3ccccc3S2(=O)=O)cc1Cl (stereo unspecified),5,-8,-6,-8,7,nt,nt,nt,
CCC(=O)Nc1ccccc1C(=O)N1CCCC1,7,5,16,3,4,nt,nt,nt,
CC(C)(C)c1ccc(/C=N/NC(=O)Cc2c[nH]c3ccccc23)cc1,4,-21,-7,4,10,nt,nt,nt,
Cc1ccc(NC(=O)CS(=O)CC(=O)Nc2ccccc2-c2ccc(C)o2)cc1 (stereo unspecified),86*,57*,33*,45*,-4,-9,-2,9,BSA TAMRA ctr=6;TCR-CD3 conf=4
Oc1ccc(NCc2cccs2)cc1,21*,37*,20*,54*,2,4,11,9,BSA TAMRA ctr=2;TCR-CD3 conf=6
O=C1CCCC(O)=C1N=Nc1c(Cl)cc(C(F)(F)F)cc1Cl,26*,72*,89*,62*,-2,1,-3,4,BSA TAMRA ctr=-7;TCR-CD3 conf=-3
Cc1ccc(N2C(=O)C(c3c(C)[nH]n(-c4ccccc4)c3=O)(C(F)(F)F)C3=C2CC(C)(C)CC3=O)cc1 (stereo unspecified),5,-18,5,0,7,nt,nt,nt,
O=C(/C(=N/N=C/c1ccc(O)c(O)c1O)c1ccccc1)c1ccccc1,13,79*,33*,53*,61*,74*,47*,-5,rCAG bind conf=74*;DNA CAG counter=42*
COc1ccc2c(c1)cc(C(=O)N/N=C/c1c(O)c(C(=O)O)cc3ccccc13)n2C,37*,55*,39*,19,91*,39*,nt,6,BSA TAMRA ctr=-17;TCR-CD3 conf=45*;rCAG bind conf=89*;DNA CAG counter=68*
Cc1ccc(C)n1-c1ccc(-c2nnco2)cc1,nt,2,nt,nt,nt,nt,nt,nt,
CCn1c(CSc2nnc(-c3ccncc3)n2C)nc2cc(C(=O)O)ccc21,89*,66*,28*,23,2,56*,nt,39*,BSA TAMRA ctr=155*;TCR-CD3 conf=109*
COC(=O)c1c(NC(=O)COc2ncnc3ccccc23)sc(C)c1C,-3,-16,-3,-9,6,nt,nt,nt,
CCOC(=O)CNC(=O)CCc1nnc2ccc(N3CCC(C)CC3)nn12,7,3,2,3,-7,nt,nt,nt,
O=C(O)c1ccccc1C(=O)NNC(=O)C(c1ccccc1)c1ccccc1,0,-19,-12,-2,5,nt,nt,nt,
O=C(COc1cccc(Cl)c1)NNC(=S)Nc1ccccc1,-1,2,2,3,2,nt,nt,nt,
CSc1nsc(N/N=C/c2ccccc2)c1C#N,-3,1,10,24,23,nt,nt,nt,
